Experimental data of several laboratories.
Each line is one published result; the experiments were not run side by side.
ABL1 phosphorylated: Tyrosine-protein kinase ABL1, phosphorylated (ABL1, Homo sapiens, UniProt P00519)
ABL1: Tyrosine-protein kinase ABL1 (ABL1, Homo sapiens, UniProt P00519)
ABL1 Y253F: Tyrosine-protein kinase ABL1 (ABL1, Homo sapiens, UniProt P00519, Y253F)

CN1CCN(C(=O)c2ccc(NC(=O)Nc3ccc(N(C)c4ccnc(Nc5ccc(CS(C)(=O)=O)cc5)n4)cc3)cc2)CC1  remaining binding (Tyrosine-protein kinase ABL1, non-phosphorylated (ABL1, Homo sapiens, UniProt P00519); binding, competition with immobilised ligand; 1 µM): 9%
CCCCC(=O)Nc1ccc(-c2ccc3ncn(CCC)c(=O)c3c2)cn1  remaining binding (ABL1 phosphorylated; binding, competition with immobilised ligand; 0.5 µM): 93%
[2H]c1cc(C)c(NC(=O)c2cnc(Nc3cc(N4CC[C@H](O)C4)nc(C)n3)s2)c(Cl)c1  inhibition (ABL1; enzyme activity, inhibitor; 1 nM): 86%
COc1ccc2oc(-c3ccc4nc(N)oc4c3)c/c(=N\c3ccccc3NC(=O)CCN)c2c1  remaining signal (ABL1 Y253F; cell-free assay; 1 µM): 95%
CO[C@@H]1[C@H](N(C)C(=O)c2ccccc2)C[C@H]2O[C@]1(C)n1c3ccccc3c3c4c(c5c6ccccc6n2c5c31)C(=O)NC4  inhibition (Tyrosine-protein kinase ABL1, phosphorylated (ABL1, Homo sapiens, UniProt P00519, M351T); enzyme activity, inhibitor; 1 µM): 13%
[2H]c1cc(C)c(NC(=O)c2cnc(Nc3cc(N4CCCCC4)nc(C)n3)s2)c(Cl)c1  inhibition (ABL1; enzyme activity, inhibitor; 1 nM): 96%
C=CC(=O)N1CCC([C@@H]2CCNc3c(C(N)=O)c(-c4ccc(Oc5ccccc5)cc4)nn32)CC1  inhibition (Tyrosine-protein kinase ABL1, phosphorylated (ABL1, Homo sapiens, UniProt P00519, F317I); enzyme activity, inhibitor; 1 µM): 27%
Cc1nc(Nc2ncc(C(=O)Nc3c(C)cccc3Cl)s2)cc(N2CCCCC2)n1  inhibition (ABL1; enzyme activity, inhibitor; 1 nM): 65%
C[C@H]1CC[C@H](n2c3cnccc3c3cnc(Nc4ccc5c(n4)CCN(C(=O)CO)C5)nc32)CC1  remaining binding (ABL1 phosphorylated; binding, competition with immobilised ligand; 1 µM): 100%
Cc1nc(Nc2ncc(C(=O)Nc3c(C)cccc3Cl)s2)cc(N2CC[C@@H](N)C2)n1  inhibition (ABL1; enzyme activity, inhibitor; 1 nM): 93%
COc1ccc2[nH]c3c4[nH]c5ccc(OC)cc5c4c4c(c3c2c1)C(=O)NC4=O  remaining binding (Tyrosine-protein kinase ABL1 (ABL1, Homo sapiens, UniProt P00519, F317I); binding; 1 µM): 87%
Cc1nc(Nc2ncc(C(=O)Nc3c(C)cccc3Cl)s2)cc(N2CCC(O)CC2)n1  inhibition (ABL1; enzyme activity, inhibitor; 1 nM): 83%
Cc1ccc(NC(=O)c2ccnc(C(F)(F)F)c2)cc1-c1cc(OCCO)nc(N2CCOCC2)c1  remaining binding (ABL1 Y253F; binding; 1 µM): 100%
C1=C/COCc2cc(ccc2OCCN2CCCC2)Nc2nccc(n2)-c2cccc(c2)COC/1  remaining binding (Tyrosine-protein kinase ABL1 (ABL1, Homo sapiens, UniProt P00519, E255K); binding; 0.1 µM): 23%
CC#CC(=O)N1CCC[C@H]1c1nc(-c2ccc(C(=O)Nc3ccccn3)cc2)c2c(N)nccn12  inhibition (Tyrosine-protein kinase ABL1, non-phosphorylated (ABL1, Homo sapiens, UniProt P00519, T315I); enzyme activity, inhibitor; 1 µM): 19%
N#Cc1ccc(NC(=O)Nc2ccccc2)cc1  remaining binding (ABL1 phosphorylated; cell-free assay, competition with immobilised ligand; 25 µM): 96%
